# Measurements published in ChEMBL document CHEMBL4689842, “EUbOPEN Chemogenomics Library wave 1” (2021).
# Tested on: Fibroblast
# Assay: Multiplex assay against human fibroblast
# Format: toxicity, cell-based
# Summary of the method: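 Live cells carried four stains from seeding: Hoechst33342, BioTracker Green Microtubule Cytoskeleton Dye, MitoTracker Red and Annexin V Alexa Fluor 680. They were imaged on a CQ1 microscope at 37°C and 5% CO2 after compound addition. Using CellPathfinder machine-learning gating, cells were split into Hoechst high-intensity objects or normal cells, normal cells into healthy, pyknosed or fragmented nuclei, and pyknosed cells into mitotic or apoptotic; tubulin, mitochondrial-mass and membrane-permeability phenotypes are per cents of healthy-nucleus cells.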
# [1] = 12 h, 1 µM, compound concentration 1 uM, replicate 1
# [2] = 12 h, 1 µM, compound concentration 1 uM, replicate 2
# [3] = 12 h, 10 µM, compound concentration 10 uM, replicate 1
# [4] = 12 h, 10 µM, compound concentration 10 uM, replicate 2
# [5] = 24 h, 1 µM, compound concentration 1 uM, replicate 1
# [6] = 24 h, 1 µM, compound concentration 1 uM, replicate 2
# [7] = 24 h, 10 µM, compound concentration 10 uM, replicate 1
# [8] = 24 h, 10 µM, compound concentration 10 uM, replicate 2
# [9] = 48 h, 1 µM, compound concentration 1 uM, replicate 1
# [10] = 48 h, 1 µM, compound concentration 1 uM, replicate 2
# [11] = 48 h, 10 µM, compound concentration 10 uM, replicate 1
# [12] = 48 h, 10 µM, compound concentration 10 uM, replicate 2
structure (smiles),measurement,setting,value
CCOC(=O)c1c(C)[nH]c2ccc3c(c12)CN1CCc2cc(OC)ccc2C1O3 (stereo not drawn),Population Apoptotic (%),[1],69%
same,Population Fragmented Nuclei (%),[1],21%
same,Population Healthy Nuclei (%),[1],51%
same,Population Hoechst High Intensity Objects (%),[1],8%
same,Population Membrane Permeable-Phenotype (%),[1],8%
same,Population Mitochondria Different-Phenotype (%),[1],23%
same,Population Mitotic Cells (%),[1],30%
same,Population Normal (%),[1],91%
same,Population Pyknosed Nuclei (%),[1],26%
same,Population Tubulin-Different-Phenotype (%),[1],43%
same,Total Cell Count,[1],150
same,Population Apoptotic (%),[2],9%
same,Population Fragmented Nuclei (%),[2],9%
same,Population Healthy Nuclei (%),[2],76%
same,Population Hoechst High Intensity Objects (%),[2],9%
same,Population Membrane Permeable-Phenotype (%),[2],3%
same,Population Mitochondria Different-Phenotype (%),[2],70%
same,Population Mitotic Cells (%),[2],90%
same,Population Normal (%),[2],90%
same,Population Pyknosed Nuclei (%),[2],14%
same,Population Tubulin-Different-Phenotype (%),[2],62%
same,Total Cell Count,[2],65
same,Population Apoptotic (%),[3],82%
same,Population Fragmented Nuclei (%),[3],18%
same,Population Healthy Nuclei (%),[3],38%
same,Population Hoechst High Intensity Objects (%),[3],7%
same,Population Membrane Permeable-Phenotype (%),[3],12%
same,Population Mitochondria Different-Phenotype (%),[3],74%
same,Population Mitotic Cells (%),[3],17%
same,Population Normal (%),[3],92%
same,Population Pyknosed Nuclei (%),[3],43%
same,Population Tubulin-Different-Phenotype (%),[3],80%
same,Total Cell Count,[3],88
same,Population Apoptotic (%),[4],80%
same,Population Fragmented Nuclei (%),[4],2%
same,Population Healthy Nuclei (%),[4],75%
same,Population Hoechst High Intensity Objects (%),[4],11%
same,Population Membrane Permeable-Phenotype (%),[4],70%
same,Population Mitochondria Different-Phenotype (%),[4],100%
same,Population Mitotic Cells (%),[4],20%
same,Population Normal (%),[4],88%
same,Population Pyknosed Nuclei (%),[4],22%
same,Population Tubulin-Different-Phenotype (%),[4],100%
same,Total Cell Count,[4],84
same,Population Apoptotic (%),[5],62%
same,Population Fragmented Nuclei (%),[5],29%
same,Population Healthy Nuclei (%),[5],58%
same,Population Hoechst High Intensity Objects (%),[5],13%
same,Population Membrane Permeable-Phenotype (%),[5],13%
same,Population Mitochondria Different-Phenotype (%),[5],13%
same,Population Mitotic Cells (%),[5],37%
same,Population Normal (%),[5],86%
same,Population Pyknosed Nuclei (%),[5],12%
same,Population Tubulin-Different-Phenotype (%),[5],48%
same,Total Cell Count,[5],152
same,Population Apoptotic (%),[6],8%
same,Population Fragmented Nuclei (%),[6],9%
same,Population Healthy Nuclei (%),[6],75%
same,Population Hoechst High Intensity Objects (%),[6],5%
same,Population Membrane Permeable-Phenotype (%),[6],1%
same,Population Mitochondria Different-Phenotype (%),[6],58%
same,Population Mitotic Cells (%),[6],91%
same,Population Normal (%),[6],94%
same,Population Pyknosed Nuclei (%),[6],14%
same,Population Tubulin-Different-Phenotype (%),[6],35%
same,Total Cell Count,[6],65
same,Population Apoptotic (%),[7],70%
same,Population Fragmented Nuclei (%),[7],27%
same,Population Healthy Nuclei (%),[7],46%
same,Population Hoechst High Intensity Objects (%),[7],20%
same,Population Membrane Permeable-Phenotype (%),[7],13%
same,Population Mitochondria Different-Phenotype (%),[7],70%
same,Population Mitotic Cells (%),[7],30%
same,Population Normal (%),[7],79%
same,Population Pyknosed Nuclei (%),[7],25%
same,Population Tubulin-Different-Phenotype (%),[7],86%
same,Total Cell Count,[7],99
same,Population Apoptotic (%),[8],89%
same,Population Fragmented Nuclei (%),[8],6%
same,Population Healthy Nuclei (%),[8],52%
same,Population Hoechst High Intensity Objects (%),[8],11%
same,Population Membrane Permeable-Phenotype (%),[8],83%
same,Population Mitochondria Different-Phenotype (%),[8],100%
same,Population Mitotic Cells (%),[8],10%
same,Population Normal (%),[8],88%
same,Population Pyknosed Nuclei (%),[8],41%
same,Population Tubulin-Different-Phenotype (%),[8],100%
same,Total Cell Count,[8],87
same,Population Apoptotic (%),[9],64%
same,Population Fragmented Nuclei (%),[9],32%
same,Population Healthy Nuclei (%),[9],54%
same,Population Hoechst High Intensity Objects (%),[9],14%
same,Population Membrane Permeable-Phenotype (%),[9],9%
same,Population Mitochondria Different-Phenotype (%),[9],9%
same,Population Mitotic Cells (%),[9],35%
same,Population Normal (%),[9],85%
same,Population Pyknosed Nuclei (%),[9],12%
same,Population Tubulin-Different-Phenotype (%),[9],47%
same,Total Cell Count,[9],155
same,Population Apoptotic (%),[10],100%
same,Population Fragmented Nuclei (%),[10],33%
same,Population Healthy Nuclei (%),[10],66%
same,Population Hoechst High Intensity Objects (%),[10],11%
same,Population Membrane Permeable-Phenotype (%),[10],6%
same,Population Mitochondria Different-Phenotype (%),[10],3%
same,Population Mitotic Cells (%),[10],0%
same,Population Normal (%),[10],88%
same,Population Pyknosed Nuclei (%),[10],0%
same,Total Cell Count,[10],185
same,Population Apoptotic (%),[11],90%
same,Population Fragmented Nuclei (%),[11],36%
same,Population Healthy Nuclei (%),[11],50%
same,Population Hoechst High Intensity Objects (%),[11],28%
same,Population Membrane Permeable-Phenotype (%),[11],10%
same,Population Mitochondria Different-Phenotype (%),[11],82%
same,Population Mitotic Cells (%),[11],10%
same,Population Normal (%),[11],71%
same,Population Pyknosed Nuclei (%),[11],12%
same,Population Tubulin-Different-Phenotype (%),[11],84%
same,Total Cell Count,[11],108
same,Population Apoptotic (%),[12],66%
same,Population Fragmented Nuclei (%),[12],46%
same,Population Healthy Nuclei (%),[12],51%
same,Population Hoechst High Intensity Objects (%),[12],25%
same,Population Membrane Permeable-Phenotype (%),[12],0%
same,Population Mitochondria Different-Phenotype (%),[12],74%
same,Population Mitotic Cells (%),[12],33%
same,Population Normal (%),[12],74%
same,Population Pyknosed Nuclei (%),[12],1%
same,Population Tubulin-Different-Phenotype (%),[12],89%
same,Total Cell Count,[12],223
COc1ccc(S(=O)(=O)N(CCO)c2ccccc2CN(C)C/C=C/c2ccc(Cl)cc2)cc1.O=P(O)(O)O,Population Fragmented Nuclei (%),[1],35%
same,Population Healthy Nuclei (%),[1],51%
same,Population Hoechst High Intensity Objects (%),[1],16%
same,Population Membrane Permeable-Phenotype (%),[1],12%
same,Population Mitochondria Different-Phenotype (%),[1],29%
same,Population Mitotic Cells (%),[1],19%
same,Population Normal (%),[1],83%
same,Population Pyknosed Nuclei (%),[1],13%
same,Population Tubulin-Different-Phenotype (%),[1],86%
same,Total Cell Count,[1],278
same,Population Apoptotic (%),[2],80%
same,Population Fragmented Nuclei (%),[2],56%
same,Population Healthy Nuclei (%),[2],33%
same,Population Hoechst High Intensity Objects (%),[2],33%
same,Population Membrane Permeable-Phenotype (%),[2],11%
same,Population Mitochondria Different-Phenotype (%),[2],88%
same,Population Mitotic Cells (%),[2],20%
same,Population Normal (%),[2],66%
same,Population Pyknosed Nuclei (%),[2],9%
same,Population Tubulin-Different-Phenotype (%),[2],94%
same,Total Cell Count,[2],77
same,Population Apoptotic (%),[3],75%
same,Population Fragmented Nuclei (%),[3],32%
same,Population Healthy Nuclei (%),[3],55%
same,Population Hoechst High Intensity Objects (%),[3],10%
same,Population Membrane Permeable-Phenotype (%),[3],14%
same,Population Mitochondria Different-Phenotype (%),[3],5%
same,Population Mitotic Cells (%),[3],25%
same,Population Normal (%),[3],89%
same,Population Pyknosed Nuclei (%),[3],12%
same,Population Tubulin-Different-Phenotype (%),[3],19%
same,Total Cell Count,[3],179
same,Population Apoptotic (%),[4],50%
same,Population Fragmented Nuclei (%),[4],61%
same,Population Healthy Nuclei (%),[4],34%
same,Population Hoechst High Intensity Objects (%),[4],44%
same,Population Membrane Permeable-Phenotype (%),[4],22%
same,Population Mitochondria Different-Phenotype (%),[4],22%
same,Population Mitotic Cells (%),[4],50%
same,Population Normal (%),[4],55%
same,Population Pyknosed Nuclei (%),[4],3%
same,Population Tubulin-Different-Phenotype (%),[4],55%
same,Total Cell Count,[4],94
same,Population Apoptotic (%),[5],80%
same,Population Fragmented Nuclei (%),[5],34%
same,Population Healthy Nuclei (%),[5],55%
same,Population Hoechst High Intensity Objects (%),[5],23%
same,Population Membrane Permeable-Phenotype (%),[5],5%
same,Population Mitochondria Different-Phenotype (%),[5],79%
same,Population Mitotic Cells (%),[5],20%
same,Population Normal (%),[5],76%
same,Population Pyknosed Nuclei (%),[5],9%
same,Population Tubulin-Different-Phenotype (%),[5],90%
same,Total Cell Count,[5],264
same,Population Apoptotic (%),[6],100%
same,Population Fragmented Nuclei (%),[6],48%
same,Population Healthy Nuclei (%),[6],38%
same,Population Hoechst High Intensity Objects (%),[6],37%
same,Population Membrane Permeable-Phenotype (%),[6],0%
same,Population Mitochondria Different-Phenotype (%),[6],100%
same,Population Mitotic Cells (%),[6],0%
same,Population Normal (%),[6],62%
same,Population Pyknosed Nuclei (%),[6],12%
same,Population Tubulin-Different-Phenotype (%),[6],88%
same,Total Cell Count,[6],75
same,Population Apoptotic (%),[7],69%
same,Population Fragmented Nuclei (%),[7],33%
same,Population Healthy Nuclei (%),[7],52%
same,Population Hoechst High Intensity Objects (%),[7],14%
same,Population Membrane Permeable-Phenotype (%),[7],8%
same,Population Mitochondria Different-Phenotype (%),[7],3%
same,Population Mitotic Cells (%),[7],30%
same,Population Normal (%),[7],85%
same,Population Pyknosed Nuclei (%),[7],14%
same,Population Tubulin-Different-Phenotype (%),[7],14%
same,Total Cell Count,[7],186
same,Population Apoptotic (%),[8],75%
same,Population Fragmented Nuclei (%),[8],71%
same,Population Healthy Nuclei (%),[8],20%
same,Population Hoechst High Intensity Objects (%),[8],44%
same,Population Membrane Permeable-Phenotype (%),[8],18%
same,Population Mitochondria Different-Phenotype (%),[8],18%
same,Population Mitotic Cells (%),[8],25%
same,Population Normal (%),[8],55%
same,Population Pyknosed Nuclei (%),[8],7%
same,Population Tubulin-Different-Phenotype (%),[8],36%
same,Total Cell Count,[8],95
